Experimental data from ChEMBL document CHEMBL1129476, “In vivo activity and hydrophobicity of cytostatic aziridinyl quinones” (J Med Chem, 1996).

Key:
[1] = Partition coefficient (logP); format: physicochemical; settings: octanol/water
How it was run: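 Micro shake-flask: buffered aqueous compound solution (pH 6.50) shaken with an equal volume of water-saturated 1-octanol at room temperature, 3 × 120 s. Centrifuged 14000g, 15 min. Aqueous phase analysed by RP-HPLC against the unshaken solution (methanol 30, 50 or 70 wt%, 1.0 mL/min, UV 254 nm). Run in duplicate, or quadruplicate if needed.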

[2] = HPLC capacity factor (logK); format: ADME
[3] = E1/2 for the half-wave potential at pH=7.0 in V57; format: ADME
[4] = tested on: Fungi; test: log 1/MIC for fungi in mmol/L; format: functional
[5] = tested on: L1210; test: log 1/ID75 for the in vitro clonogenic L1210 assay with ID75 in umol/L; format: functional, Mus musculus
[6] = Observed rate of hydrolysis (logKobs) (pH=4.0); format: ADME
How it was run: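 Hydrolysis followed by cyclic voltammetry at 20 °C in deaerated 0.1 M acetate buffers (pH 5.0–3.5) or 0.02 M NaH2PO4 (pH 3.5, 3.0), ionic strength 0.1 M (NaNO3). Decrease of the parent cathodic peak tracked over time. Pseudo-first-order kobs from linear regression of log concentration versus time.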

[7] = tested on: B16; test: log 1/D125 or the dose (mmol/kg) to give 125%T/C ratio (B16) in vivo; format: functional, Mus musculus
[8] = Electrochemically observed pKa (pKred) of aziridines; format: physicochemical; settings: read-out: pKred
[9] = tested on: L1210; test: log 1/D125 for the dose (mmol/kg) to give 125%T/C ratio (L1210) in vivo; format: functional, Mus musculus
[10] = log 1/LD50 for LD50 (mmol/kg); format: ADME
[11] = log 1/anion production.; format: functional
[12] = log KGSH for the rate k of glutathione (GSH) consumption in 1/s; format: functional

C/N=C1C=C(O)/C(=N/C)C=C/1O
logP [1]: 0.34
Log K [2]: -0.611

O=C1C=C(N2CCCC2)C(=O)C=C1N1CCCC1
Log K [2]: 0.587
E 1/2 [3]: -0.439
Log 1/MIC (mM L-1) [4]: -0.38
Log 1/ID75 (uM L-1) [5]: -1.61

COC1=C(N2CC2)C(=O)C(OC)=C(N2CC2)C1=O
Log Kobs [6]: -3.26
E 1/2 [3]: -0.179
Log 1/D125 (mM kg-1) [7]: 3.53
pKa [8]: 8
Log 1/ID75 (uM L-1) [5]: 0.15
Log 1/D125 (L1210) (mM kg-1) [9]: 2.38

O=C1C(N2CC2)=C(N2CC2)C(=O)C(N2CC2)=C1N1CC1
Log Kobs [6]: -3.7
E 1/2 [3]: -0.245
pKa [8]: 7.7
Log 1/MIC (mM L-1) [4]: 0.95
Log 1/ID75 (uM L-1) [5]: 0.9

CC1CN1C1=C(F)C(=O)C(N2CC2C)=C(N2CC2C)C1=O (stereo not given)
E 1/2 [3]: -0.195
Log 1/LD50 (mM kg-1) [10]: 1.45
pKa [8]: 8.2
Log 1/MIC (mM L-1) [4]: 1.18
Log 1/ID75 (uM L-1) [5]: 2.01

NC1=CC(=O)c2ccccc2C1=O
logP [1]: 1.88
Log K [2]: 0.129

CC1=C(N2CC2)C(=O)C(Br)=C(N2CC2)C1=O
Log Kobs [6]: -4.45
Log K [2]: 0.279
E 1/2 [3]: -0.185
Log 1/D125 (mM kg-1) [7]: 2.09
Log 1/LD50 (mM kg-1) [10]: 1.44
pKa [8]: 8.7
Log 1/MIC (mM L-1) [4]: 1.45
Log 1/ID75 (uM L-1) [5]: 2.76
Log 1/conc (mM min-1 L-1) [11]: 2.45

O=C1/C(=N/CCO)C=C(O)c2ccccc21
logP [1]: 1.23
Log K [2]: -0.005

O=C1C=C(N2CCCC2)C(=O)c2ccccc21
Log K [2]: 0.736

CCOC(=O)NC1=CC(=O)C(NC(=O)OCC)=CC1=O
Log 1/MIC (mM L-1) [4]: 0.85
Log 1/ID75 (uM L-1) [5]: 0.09

CC1=C(N2CC2)C(=O)C(CCO)=C(N2CC2)C1=O
logP [1]: 0.18
Log Kobs [6]: -4
Log 1/D125 (mM kg-1) [7]: 3.6
Log 1/LD50 (mM kg-1) [10]: 1.39
pKa [8]: 8.6
Log 1/MIC (mM L-1) [4]: 0.44
Log 1/ID75 (uM L-1) [5]: 1.51
Log 1/D125 (L1210) (mM kg-1) [9]: 3.37
Log 1/conc (mM min-1 L-1) [11]: 0.95

O=C1C=C(Cl)C(=O)c2ccccc21
logP [1]: 2.15
Log K [2]: 0.659

O=C1C=C(N2CC2)C(=O)c2ccccc21
Log K [2]: 0.346

CC1=C(C)C(=O)C(N2CCCC2)=CC1=O
E 1/2 [3]: -0.303
Log 1/MIC (mM L-1) [4]: -0.3
Log 1/ID75 (uM L-1) [5]: -1.7

CC1CN1C1=C(F)C(=O)C(N2CC2C)=C(F)C1=O (stereo not given)
Log K [2]: 0.444
E 1/2 [3]: -0.093
Log 1/LD50 (mM kg-1) [10]: 1.5
pKa [8]: 7.9
Log 1/MIC (mM L-1) [4]: 1.5
Log 1/ID75 (uM L-1) [5]: 1.49
Log 1/conc (mM min-1 L-1) [11]: 1.77

O=C1C(Cl)=C(N2CC2)C(=O)C(Cl)=C1N1CC1
Log Kobs [6]: -4.7
E 1/2 [3]: -0.133
Log 1/MIC (mM L-1) [4]: 1.63
Log 1/conc (mM min-1 L-1) [11]: 2.74

O=C1C=C(N2CC=CC2)C(=O)C=C1N1CC=CC1
Log 1/MIC (mM L-1) [4]: -0.52
Log 1/ID75 (uM L-1) [5]: -1.62

O=C1C=CC(=O)C=C1 [BENZOQUINONE]
Log K [2]: -0.466

O=C1C=C(N2CC=CC2)C(=O)c2ccccc21
Log K [2]: 0.896

CC1=CC(=O)C=C(C)C1=O
Log K [2]: 0.136

CN(C)C1=CC(=O)C(N(C)C)=CC1=O
Log K [2]: -0.004

CC1CN1C1=C(Cl)C(=O)C(N2CC2C)=C(Cl)C1=O (stereo not given)
Log Kobs [6]: -4.15
E 1/2 [3]: -0.125
Log 1/MIC (mM L-1) [4]: 1.16
Log 1/D125 (L1210) (mM kg-1) [9]: 1.16
Log 1/conc (mM min-1 L-1) [11]: 2.65

CC1CN1C1=CC(=O)C(N2CC2C)=CC1=O (stereo not given)
Log Kobs [6]: -1.55
Log K [2]: 0.152
E 1/2 [3]: -0.115
Log 1/D125 (mM kg-1) [7]: 2.12
Log 1/LD50 (mM kg-1) [10]: 1.16
pKa [8]: 8.1
Log 1/MIC (mM L-1) [4]: 0.44
Log 1/ID75 (uM L-1) [5]: 1.03
Log 1/D125 (L1210) (mM kg-1) [9]: 1.64
Log 1/conc (mM min-1 L-1) [11]: 1.75

O=C1C(N2CCCC2)=C(N2CC2)C(=O)C(N2CCCC2)=C1N1CC1
E 1/2 [3]: -0.315
Log 1/D125 (mM kg-1) [7]: 2.4
pKa [8]: 10.6
Log 1/D125 (L1210) (mM kg-1) [9]: 2.07

CC1=C(N2CC2)C(=O)C(Cl)=C(N2CC2)C1=O
Log Kobs [6]: -4.32
Log K [2]: 0.2
E 1/2 [3]: -0.197
Log 1/D125 (mM kg-1) [7]: 2.68
pKa [8]: 8.5
Log 1/ID75 (uM L-1) [5]: 2.41
Log 1/D125 (L1210) (mM kg-1) [9]: 1.99
Log 1/conc (mM min-1 L-1) [11]: 2.42

NC1=C(N2CC2)C(=O)C(N)=C(N2CC2)C1=O
Log 1/ID75 (uM L-1) [5]: 1.16

CC1=C(N2C(C)C2C)C(=O)C(Br)=C(N2C(C)C2C)C1=O (stereo not given)
Log Kobs [6]: -1.15
Log 1/LD50 (mM kg-1) [10]: 0.63
Log 1/D125 (L1210) (mM kg-1) [9]: 0.69

CC1=C(N2CC2C)C(=O)C(C)=C(N2CC2C)C1=O (stereo not given)
Log Kobs [6]: -2.61
E 1/2 [3]: -0.187
Log 1/D125 (mM kg-1) [7]: 2.27
Log 1/LD50 (mM kg-1) [10]: 1.4
pKa [8]: 8.6
Log 1/D125 (L1210) (mM kg-1) [9]: 1.47

CC1=CC(=O)c2ccccc2C1=O [MENADIONE]
Log K [2]: 0.607

CN(CCO)C1=C(N2CC2)C(=O)C(N(C)CCO)=C(N2CC2)C1=O
E 1/2 [3]: -0.225
pKa [8]: 9.7
Log 1/ID75 (uM L-1) [5]: 0.09

NC1=C(Cl)C(=O)c2ccccc2C1=O
Log K [2]: 0.259

CC1=C(C)C(=O)C(N2CC=CC2)=CC1=O
E 1/2 [3]: -0.311
Log 1/MIC (mM L-1) [4]: -0.17
Log 1/ID75 (uM L-1) [5]: -0.71

C/N=C1\C=C(O)c2ccccc2C1=O
logP [1]: 1.74
Log K [2]: 0.279

CC1CN1C1=CC(=O)c2ccccc2C1=O (stereo not given)
Log K [2]: 0.611

COC1=C(C)C(=O)C(N2CCCC2)=CC1=O
E 1/2 [3]: -0.315
Log 1/MIC (mM L-1) [4]: -0.26
Log 1/ID75 (uM L-1) [5]: -1.66

C/N=C1C(O)=C(N2CC2)/C(=N\C)C(O)=C\1N1CC1
logP [1]: 0.13
E 1/2 [3]: -0.415
Log 1/D125 (mM kg-1) [7]: 3.14
pKa [8]: 8.5
Log 1/ID75 (uM L-1) [5]: 0.32
Log 1/D125 (L1210) (mM kg-1) [9]: 2.49

CC1CN1C1=C(N2CCCC2)C(=O)C(N2CC2C)=C(N2CCCC2)C1=O (stereo not given)
E 1/2 [3]: -0.303
pKa [8]: 11.1

O=C1C=C(Br)C(=O)c2ccccc21 [2-Bromo-1,4-naphthoquinone]
Log K [2]: 0.748

OCC/N=C1C(O)=C(N2CC2)/C(=N\CCO)C(O)=C/1N1CC1
Log Kobs [6]: -2.8
E 1/2 [3]: -0.385
Log 1/D125 (mM kg-1) [7]: 3.94
pKa [8]: 9.5
Log 1/ID75 (uM L-1) [5]: 0.42
Log 1/D125 (L1210) (mM kg-1) [9]: 3.39

CN(C)C1=CC(=O)c2ccccc2C1=O
Log K [2]: 0.591

O=C1C(F)=C(N2CC2)C(=O)C(F)=C1N1CC1
Log k GSH (s-1) [12]: -2.21
Log Kobs [6]: -4.03
E 1/2 [3]: -0.087
pKa [8]: 7.2
Log 1/MIC (mM L-1) [4]: 1.75
Log 1/conc (mM min-1 L-1) [11]: 1.72

C/N=C1C(O)=C(N2CC2C)/C(=N\C)C(O)=C\1N1CC1C (stereo not given)
E 1/2 [3]: -0.4
Log 1/D125 (mM kg-1) [7]: 2.33
pKa [8]: 9.3
Log 1/D125 (L1210) (mM kg-1) [9]: 2.19

CC1=C(C)C(=O)C(C)=C(C)C1=O [DUROQUINONE]
logP [1]: 2.12
Log K [2]: 0.776

CC1=CC(=O)C=CC1=O [Cresoquinone]
logP [1]: 0.73

O=C1C=CC(=O)c2ccccc21 [NAPHTHOQUINONE]
Log K [2]: 0.299

CC1CN1C1=C(Br)C(=O)C(N2CC2C)=C(Br)C1=O (stereo not given)
Log Kobs [6]: -3.45
Log 1/MIC (mM L-1) [4]: 1.28
Log 1/ID75 (uM L-1) [5]: 0.77
Log 1/conc (mM min-1 L-1) [11]: 2.8
